Test results: ChEMBL document CHEMBL4706762, “Massively Parallel Optimization of the Linker Domain in Small Molecule Dimers Targeting a Toxic r(CUG) Repeat Expansion” (ACS Med Chem Lett, 2021)
Active and inactive are the calls of the source. No cut-off for these calls is given here.

Legend:
r(CUG) repeat expansion [1] = assay: Binding affinity to r(CUG)exp RNA repeat in DM1-patient derived myotubes assessed as improvement in MBNL1 exon 5 splicing defect at 0.04 to 1 uM measured after 48 hrs by RT-qPCR analysis relative to control; type: tissue-based; details: Homo sapiens, Myotube, dose 0.04-1 µM
Procedure, shortened: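 Dose–response for MBNL1 exon 5 splicing rescue in DM1 patient myotubes (1300 r(CUG) repeats) after 48 h treatment; n = 6, SD, one-way ANOVA.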

r(CUG) repeat expansion [2] = assay: Binding affinity to r(CUG)12 RNA repeat (unknown origin) measured after 10 mins by fluorescence assay; type: nucleic-acid assay
Myotube [3] = assay: Effect on DMPK transcription in wild type human myotubes at 0.04 to 1 uM measured after 48 hrs by RT-qPCR analysis; type: functional; details: dose 0.04-1 µM
r(CUG) repeat expansion [4] = assay: Binding affinity to SCUBE2 r(CUG)7 RNA repeat in DM1 patient-derived myotubes at 1 uM measured after 48 hrs by RT-qPCR analysis; details: Homo sapiens, Myotube
Procedure, shortened: (§1)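 Transcript levels, either DMPK or r(CUG) repeat-containing mRNAs, quantified by RT-qPCR in treated DM1 myotubes; n = 6, one-way ANOVA.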

r(CUG) repeat expansion [5] = assay: Binding affinity to CASK r(CUG)16 RNA repeat in DM1 patient-derived myotubes at 1 uM measured after 48 hrs by RT-qPCR analysis; details: Homo sapiens, Myotube; procedure, shortened: as §1
r(CUG) repeat expansion [6] = assay: Binding affinity to LRP8 r(CUG)11 RNA repeat repeat in DM1 patient-derived myotubes at 1 uM measured after 48 hrs by RT-qPCR analysis; details: Homo sapiens, Myotube; procedure, shortened: as §1
Nucleic Acid = assay: Binding affinity to r(CG)8 RNA repeat (unknown origin) measured after 10 mins by fluorescence assay; type: nucleic-acid assay
r(CUG) repeat expansion [7] = assay: Binding affinity to wild-type DMPK r(CUG)20 RNA repeat in DM1 patient-derived myotubes at 1 uM measured after 48 hrs by RT-qPCR analysis; details: Homo sapiens, Myotube; procedure, shortened: as §1
Myotube [8] = assay: Effect on MBNL1 exon 5 splicing in wild type human myotubes at 0.04 to 1 uM measured after 48 hrs by RT-qPCR analysis; type: functional; details: dose 0.04-1 µM
[9] = Reduction in DMPK transcription in DM1-patient derived myotubes at 0.04 to 1 uM measured after 48 hrs by RT-qPCR analysis; type: functional, Homo sapiens, Myotube; parameters: scale not given: the % may be the effect or the level left; details: dose 0.04-1 µM; procedure, shortened: as §1
Myotube [10] = assay: Effect on alternative splicing of MAP4K4 exon 22a in DM1-patient derived myotubes at 0.04 to 1 uM measured after 48 hrs by RT-qPCR analysis; type: functional; details: Homo sapiens, dose 0.04-1 µM
r(CUG) repeat expansion [11] = assay: Binding affinity to [5'-32P]-r(CUG)10 RNA (unknown origin) assessed as induction of RNA cleavage at 5 uM measured after 24 hrs by gel electrophoresis method relative to control; type: nucleic-acid assay
Procedure, shortened: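 5′-radiolabeled r(CUG)10 incubated with agent; cleavage fragments resolved by gel electrophoresis; n = 3, one-way ANOVA.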

r(CUG) repeat expansion [12] = assay: Binding affinity to MAP3K4 r(CUG)11 RNA repeat in DM1 patient-derived myotubes at 1 uM measured after 48 hrs by RT-qPCR analysis; type: tissue-based; details: Homo sapiens, Myotube; procedure, shortened: as §1
r(CUG) repeat expansion [13] = assay: Binding affinity to r(CUG)exp RNA repeat in DM1-patient derived myotubes assessed as reduction in number of r(CUG)exp-MBNL1 foci at 1 uM measured after 48 hrs by RNA fluorescence in situ hybridization assay; parameters: scale not given: the % may be the effect or the level left; details: Homo sapiens, Myotube
Procedure, shortened: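 Nuclear foci counted in DM1 myotubes by confocal imaging: MBNL1 by immunofluorescence, r(CUG)exp by RNA FISH. Foci per nucleus from 40 nuclei per replicate, n = 3; Student's t-test.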

r(CUG) repeat expansion [14] = assay: Binding affinity to SORCS2 r(CUG)7 RNA repeat in DM1 patient-derived myotubes at 1 uM measured after 48 hrs by RT-qPCR analysis; details: Homo sapiens, Myotube; procedure, shortened: as §1
[15] = Cytotoxicity against DM1-patient derived myotubes assessed as change in cellular morphology at 5 uM measured after 48 hrs; details: human, myotube
Procedure, shortened: (§2)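 Cell morphology of DM1 patient-derived myotubes inspected during 48 h splicing treatment at 5 μM; agents altering morphology were re-tested at 1 μM.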

[16] = Drug localization in nucleus of DM1-patient derived myotubes at 5 uM measured after 24 hrs by live-cell fluorescence microscopy; type: ADME, subcellular; details: human, myotube
Procedure, shortened: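 DM1 patient myotubes bearing 1300 r(CUG) repeats given 5 μM agent; subcellular localization followed via intrinsic fluorescence of the H RNA-binding modules.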

r(CUG) repeat expansion [17] = assay: Binding affinity to r(CUG)exp RNA repeat in DM1-patient derived myotubes assessed as improvement in MBNL1 exon 5 splicing defect at 1 uM measured after 48 hrs by RT-qPCR analysis relative to control; details: Homo sapiens, Myotube
Procedure, shortened: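 DM1 patient-derived myotubes (1300 r(CUG) repeats) treated 48 h, then MBNL1 exon 5 splicing rescue measured. Single-dose screens at 5 μM or 1 μM, where 1 μM was used if 5 μM altered morphology, n = 3. Dose–response also run, n = 6. SD shown; one-way ANOVA.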

[18] = Cytotoxicity against DM1-patient derived myotubes assessed as change in cellular morphology at 1 uM measured after 48 hrs; details: human, myotube; procedure, shortened: as §2

CNCCCCN(CC(=O)N(CCN)CC(=O)N(CCCNC(=O)CCCOc1cccc(-c2nc3ccc(-c4nc5cc(N6CCN(C)CC6)ccc5[nH]4)cc3[nH]2)c1)CC(=O)NCCCCCC(=O)NCCCCNCCCNC(=O)c1csc(-c2csc(CCNC(=O)[C@@H](NC(=O)[C@@H](C)[C@H](O)[C@@H](C)NC(=O)[C@@H](NC(=O)c3nc([C@H](CC(N)=O)NC[C@H](N)C(N)=O)nc(N)c3C)[C@@H](O[C@@H]3O[C@@H](CO)[C@@H](O)[C@H](O)[C@@H]3O[C@@H]3O[C@H](CO)[C@@H](O)[C@H](OC(N)=O)[C@@H]3O)c3cnc[nH]3)[C@@H](C)O)n2)n1)C(=O)CN(C)C(=O)CN(CCCn1ccnc1)C(=O)CCCOc1cccc(-c2nc3ccc(-c4nc5cc(N6CCN(C)CC6)ccc5[nH]4)cc3[nH]2)c1
Activity (r(CUG) repeat expansion [1]): 30% | EC50 (r(CUG) repeat expansion [2]): 120 nM | Activity (Myotube [3]): inactive | Activity (r(CUG) repeat expansion [4]): inactive | Activity (r(CUG) repeat expansion [5]): inactive | Activity (r(CUG) repeat expansion [6]): inactive | Activity (Nucleic Acid): inactive | Activity (r(CUG) repeat expansion [7]): inactive | Activity (Myotube [8]): inactive | Activity [9]: 35% | Activity (Myotube [10]): inactive | Activity (r(CUG) repeat expansion [11]): > 70% | Activity (r(CUG) repeat expansion [12]): inactive | Activity (r(CUG) repeat expansion [13]): 30% | Activity (r(CUG) repeat expansion [14]): inactive

CNCCCCN(CC(=O)N(CC(=O)N(CC(=O)N(CCO)CC(=O)N(CCCNC(=O)CCCOc1cccc(-c2nc3ccc(-c4nc5cc(N6CCN(C)CC6)ccc5[nH]4)cc3[nH]2)c1)CC(N)=O)C1CCCCC1)Cc1cccnc1)C(=O)CCCOc1cccc(-c2nc3ccc(-c4nc5cc(N6CCN(C)CC6)ccc5[nH]4)cc3[nH]2)c1
Activity [15]: Non-Toxic | Drug uptake [16]: Active

COCCN(CC(=O)N(CCCNC(=O)CCCOc1cccc(-c2nc3ccc(-c4nc5cc(N6CCN(C)CC6)ccc5[nH]4)cc3[nH]2)c1)CC(N)=O)C(=O)CN(CCN)C(=O)CN(Cc1ccc(OC)cc1)C(=O)CN(CCN)C(=O)CCCOc1cccc(-c2nc3ccc(-c4nc5cc(N6CCN(C)CC6)ccc5[nH]4)cc3[nH]2)c1
Activity [15]: Non-Toxic | Drug uptake [16]: Active

CNCCCCN(CC(=O)N(CCCNC(=O)CCCOc1cccc(-c2nc3ccc(-c4nc5cc(N6CCN(C)CC6)ccc5[nH]4)cc3[nH]2)c1)CC(N)=O)C(=O)CN(CCCCNC)C(=O)CN(CCO)C(=O)CN(Cc1cccnc1)C(=O)CCCOc1cccc(-c2nc3ccc(-c4nc5cc(N6CCN(C)CC6)ccc5[nH]4)cc3[nH]2)c1
Activity [15]: Non-Toxic | Drug uptake [16]: Active

CNCCCCN(CC(=O)N(CCCNC(=O)CCCOc1cccc(-c2nc3ccc(-c4nc5cc(N6CCN(C)CC6)ccc5[nH]4)cc3[nH]2)c1)CC(N)=O)C(=O)CN(Cc1ccc(OC)cc1)C(=O)CN(CCCCNC)C(=O)CN(C(=O)CCCOc1cccc(-c2nc3ccc(-c4nc5cc(N6CCN(C)CC6)ccc5[nH]4)cc3[nH]2)c1)C1CCCCC1
Activity [15]: Toxic | Activity (r(CUG) repeat expansion [17]): inactive | Drug uptake [16]: Active | Activity [18]: Non-Toxic

CNCCCCN(CC(=O)N(CCC(=O)N1CCCC1)CC(=O)N(CCCNC(=O)CCCOc1cccc(-c2nc3ccc(-c4nc5cc(N6CCN(C)CC6)ccc5[nH]4)cc3[nH]2)c1)CC(N)=O)C(=O)CN(CCO)C(=O)CN(CCC(=O)N1CCCC1)C(=O)CCCOc1cccc(-c2nc3ccc(-c4nc5cc(N6CCN(C)CC6)ccc5[nH]4)cc3[nH]2)c1
Activity [15]: Non-Toxic | Drug uptake [16]: Active

CNCCCCN(CC(=O)N(CCCCNC)CC(=O)N(CCN)CC(=O)N(CCCNC(=O)CCCOc1cccc(-c2nc3ccc(-c4nc5cc(N6CCN(C)CC6)ccc5[nH]4)cc3[nH]2)c1)CC(N)=O)C(=O)CN(C)C(=O)CCCOc1cccc(-c2nc3ccc(-c4nc5cc(N6CCN(C)CC6)ccc5[nH]4)cc3[nH]2)c1
Activity [15]: Toxic | Activity (r(CUG) repeat expansion [17]): Active | Drug uptake [16]: Active | Activity [18]: Non-Toxic
